The target in assay [1] is T1, 5-hydroxytryptamine receptor 1A (Rattus norvegicus, UniProt P19327).
T1 sequence (P19327 whole entry): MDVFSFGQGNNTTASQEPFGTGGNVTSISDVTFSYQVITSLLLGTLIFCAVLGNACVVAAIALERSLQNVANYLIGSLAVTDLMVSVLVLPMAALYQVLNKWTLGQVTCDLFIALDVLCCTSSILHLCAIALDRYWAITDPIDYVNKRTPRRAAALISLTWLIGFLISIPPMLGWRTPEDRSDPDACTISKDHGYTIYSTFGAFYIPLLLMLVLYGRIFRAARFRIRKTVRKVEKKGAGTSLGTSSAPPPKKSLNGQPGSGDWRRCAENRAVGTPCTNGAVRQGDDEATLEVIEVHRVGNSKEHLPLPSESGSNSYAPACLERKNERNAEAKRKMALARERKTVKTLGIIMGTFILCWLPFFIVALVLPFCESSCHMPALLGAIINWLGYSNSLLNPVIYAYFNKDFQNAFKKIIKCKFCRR
Kind of assay: Binding affinity towards rat hippocampal 5-hydroxytryptamine 1A receptor using [3H]8-OH-DPAT as radioligand. It counts as tissue-based, Hippocampus. In a few lines:
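Hippocampus pooled from male Sprague–Dawley rats (175–199 g), homogenised in sucrose and frozen. Membranes washed and preincubated twice at 37 °C in Tris HCl pH 7.4 with EDTA, ascorbate and pargyline. Assay: 0.75 nM [3H]-8-OH-DPAT, 200–400 μg protein, 15 min at 37 °C, GF/C filtration. Nonspecific binding: 10 μM 5-HT. Run in triplicate; expressed as Ki.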

Assay [2] addresses T2, 5-hydroxytryptamine receptor 2A (Homo sapiens, UniProt P28223). Briefly: Agonistic activity at cloned human 5-hydroxytryptamine 2A receptor using [125I]DOI as radioligand. Type of assay: functional. In a few lines: (§1)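 AV12 hamster fibroblast membranes stably expressing the human receptor. Final buffer: 10 μM pargyline, 9.75 mM MgCl2, 0.5 mM EDTA, 0.1% Na ascorbate, 50 mM Tris HCl pH 7.4. [125I]DOI was at about 0.07–0.15 nM, with about 40 μg (2A) or 30 μg (2C) protein, for 30 min at 37 °C. Nonspecific binding: 1 μM ketanserin (2A) or 10 μM mianserin (2C). Read by filtration and gamma counting.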

Assay [3] has as its target T2, 5-hydroxytryptamine receptor 2A. Kind of assay: Antagonistic activity at cloned human 5-hydroxytryptamine 2A receptor using [3H]ketanserin as radioligand. It counts as functional. In a few lines: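 Human 5-HT2A expressed in AV12 cell membranes. The 0.8 mL assay held 50 mM Tris HCl, 100 nM prazosin to block α1 sites, 0.4–0.5 nM [3H]ketanserin and varying competitor, final pH 7.6. Incubated 15 min at 37 °C, then filtered and washed. Mianserin 3 μM defined nonspecific binding. Read by liquid scintillation.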

Assay [4] has as its target T3, 5-hydroxytryptamine receptor 2B (Homo sapiens, UniProt P41595). Briefly: Agonistic activity at cloned human 5-hydroxytryptamine 2B receptor using [3H]-5-HT as radioligand. It counts as functional. The gist of the method:
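Membranes from AV12 hamster fibroblasts stably expressing human 5-HT2B, lysed hypotonically in 50 mM Tris HCl pH 7.4. Competition against about 2 nM [3H]-5-HT (free level measured) in 50 mM Tris, 3 mM CaCl2, 10 μM pargyline, 0.1% ascorbic acid, pH 7.4. Drug dilutions spanned 6 log units. About 100-150 μg protein per tube, 15 min at 37 °C, in triplicate. Nonspecific binding with 10 μM 5-HT or 1-NP. Filtration, then scintillation counting.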

Assay [5] has as its target T3, 5-hydroxytryptamine receptor 2B. Kind of assay: Antagonistic activity at cloned human 5-hydroxytryptamine 2B receptor using [3H]rauwolscine as radioligand. Type of assay: functional. In a few lines: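 Human 5-HT2B membranes from stably transformed AV12 cells in Tris HCl pH 7.4. Competition against 2 nM [3H]rauwolscine (final), with 500 nM efaroxan to mask α2 sites, in 50 mM Tris HCl pH 7.4. Incubated 20 min at 37 °C, then filtered. Nonspecific binding with 10 μM 1-naphthylpiperazine.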

In assay [6] the target is T4, 5-hydroxytryptamine receptor 2C (Homo sapiens, UniProt P28335).
T4 sequence (P28335 whole entry): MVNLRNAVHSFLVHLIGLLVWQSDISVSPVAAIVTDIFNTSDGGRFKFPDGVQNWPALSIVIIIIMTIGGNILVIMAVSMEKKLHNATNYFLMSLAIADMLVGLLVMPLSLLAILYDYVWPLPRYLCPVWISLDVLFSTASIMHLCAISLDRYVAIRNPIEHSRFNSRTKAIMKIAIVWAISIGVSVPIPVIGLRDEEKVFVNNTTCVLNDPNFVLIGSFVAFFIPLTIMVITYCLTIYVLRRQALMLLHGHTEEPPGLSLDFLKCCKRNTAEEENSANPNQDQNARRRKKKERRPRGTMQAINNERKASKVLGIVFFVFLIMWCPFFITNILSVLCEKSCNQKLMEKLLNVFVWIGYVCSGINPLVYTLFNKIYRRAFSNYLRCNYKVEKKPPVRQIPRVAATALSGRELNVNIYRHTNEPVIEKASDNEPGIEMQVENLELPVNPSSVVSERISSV
Kind of assay: Agonistic activity at cloned human 5-hydroxytryptamine 2C receptor using [125I]DOI as radioligand. It counts as functional. The gist of the method:
as §1

The target in assay [7] is T4, 5-hydroxytryptamine receptor 2C. Kind of assay: Antagonistic activity at cloned human 5-hydroxytryptamine 2C receptor using [3H]mesulergine as radioligand. Type of assay: functional. In a few lines: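 AV12 membranes expressing human 5-HT2C. The 0.8 mL assay held 0.74–0.82 nM [3H]mesulergine, varying competitor and Tris HCl, final pH 7.6. Incubated 30 min at 37 °C, then filtered, washed and counted by liquid scintillation. Mianserin defined nonspecific binding.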

For assay [8], the target named is 5-hydroxytryptamine receptor 2A (Rattus norvegicus, UniProt P14842). Kind of assay: Binding affinity towards rat cortical 5-hydroxytryptamine 2A receptor using [3H]ketanserin as radioligand.
The species entered for assay [9] is Rattus norvegicus. Kind of assay: Effective dose for behavioral activity or hallucinogenic potential in drug discrimination studies in LSD(d-lysergic acid N,N-diethylamide) trained rats. It counts as functional. On the set-up: unit not given here. The gist of the method: (§2)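 Male Sprague–Dawley rats (200–220 g) trained in a two-lever, FR50 food task to tell LSD tartrate (0.08 mg/kg ip) from saline. Test drugs were given ip in 0.9% saline 30 min before extinction sessions. The first lever reaching 50 presses was scored; no completion within 5 min counted as disruption.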

For assay [10], the species on record is Rattus norvegicus. Briefly: Effective dose in Drug Discrimination studies in LSD(d-lysergic acid N,N-diethylamide) trained rats. No. of animals tested 15. Type of assay: functional. In a few lines:
as §2

5-hydroxytryptamine receptor 2A (Rattus norvegicus, UniProt P14842), sequence (P14842 whole entry): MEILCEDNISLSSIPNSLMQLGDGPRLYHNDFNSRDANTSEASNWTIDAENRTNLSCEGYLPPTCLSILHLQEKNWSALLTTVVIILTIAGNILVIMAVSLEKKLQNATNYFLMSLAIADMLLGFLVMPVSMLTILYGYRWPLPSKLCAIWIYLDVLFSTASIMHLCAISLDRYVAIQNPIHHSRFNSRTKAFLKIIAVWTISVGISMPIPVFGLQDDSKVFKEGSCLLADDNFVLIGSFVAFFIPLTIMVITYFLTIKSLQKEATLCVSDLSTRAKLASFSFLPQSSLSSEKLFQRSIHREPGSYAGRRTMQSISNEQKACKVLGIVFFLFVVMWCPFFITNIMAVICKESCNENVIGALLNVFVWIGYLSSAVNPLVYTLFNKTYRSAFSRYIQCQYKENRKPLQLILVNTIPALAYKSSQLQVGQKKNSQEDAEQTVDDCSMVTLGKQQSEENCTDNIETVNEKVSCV
T3 sequence (P41595 whole entry): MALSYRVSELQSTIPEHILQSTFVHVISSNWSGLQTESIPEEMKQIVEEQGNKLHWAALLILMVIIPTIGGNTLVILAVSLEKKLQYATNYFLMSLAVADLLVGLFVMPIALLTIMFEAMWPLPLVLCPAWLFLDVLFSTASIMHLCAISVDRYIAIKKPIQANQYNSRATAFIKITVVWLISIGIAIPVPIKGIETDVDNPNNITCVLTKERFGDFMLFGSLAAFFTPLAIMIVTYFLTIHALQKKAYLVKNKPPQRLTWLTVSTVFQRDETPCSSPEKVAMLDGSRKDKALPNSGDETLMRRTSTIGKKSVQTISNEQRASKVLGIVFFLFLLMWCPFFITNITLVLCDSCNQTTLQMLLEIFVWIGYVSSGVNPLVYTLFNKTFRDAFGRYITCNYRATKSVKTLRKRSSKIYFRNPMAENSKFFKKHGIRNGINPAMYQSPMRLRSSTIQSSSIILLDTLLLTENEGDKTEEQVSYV
T2 sequence (P28223 whole entry): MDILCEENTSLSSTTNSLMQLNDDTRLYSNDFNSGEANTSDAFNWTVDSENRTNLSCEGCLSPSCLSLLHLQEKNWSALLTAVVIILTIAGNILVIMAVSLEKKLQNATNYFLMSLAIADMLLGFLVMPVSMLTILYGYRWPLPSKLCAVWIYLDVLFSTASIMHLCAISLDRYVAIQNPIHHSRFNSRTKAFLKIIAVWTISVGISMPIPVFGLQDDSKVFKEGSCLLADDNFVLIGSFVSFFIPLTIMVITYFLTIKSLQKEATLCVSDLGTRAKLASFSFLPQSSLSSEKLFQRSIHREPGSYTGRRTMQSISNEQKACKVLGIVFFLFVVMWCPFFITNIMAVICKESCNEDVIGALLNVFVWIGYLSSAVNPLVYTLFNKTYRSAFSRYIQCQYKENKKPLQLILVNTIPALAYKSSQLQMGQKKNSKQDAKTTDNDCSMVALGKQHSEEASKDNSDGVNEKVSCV

For the compound `CC(N)Cc1c2c(c(Br)c3c1OCC3)OCC2` (stereo unspecified), the Ki (commonly a dissociation constant, usually derived from enzyme kinetics or from competition with a known ligand) in assay [1] is 4.3 nM; in assay [2] it was 0.48 nM; in assay [3] it was 10.7 nM; in assay [4], 1.6 nM; in [5], 1.15 nM; in [6] it was 0.3 nM. Moreover, the Ki in [7] was 2.28 nM; in assay [8], 18 nM. For the same compound, the ED50 in the assay filed under Rattus norvegicus [9] came to 61.

Compound `COc1cc(CC(C)N)c(OC)cc1Br` (stereo unspecified) [BROLAMFETAMINE] gave a Ki in assay [1] of 6.1 nM.

For `CC(N)Cc1c2c(cc3c1OCC3)OCC2` (stereo unspecified), the Ki turned out to be 29 nM in assay [1] and 2010 nM in assay [8]. Also, the ED50 in the assay listed under Rattus norvegicus [9] was determined as 64000.

`CCN(CC)C(=O)[C@@H]1C=C2c3cccc4[nH]cc(c34)C[C@H]2N(C)C1` [LYSERGIDE]: the ED50 in the assay filed under Rattus norvegicus [10] was 40 µmol/kg.

Take `NCCc1c2c(cc3c1OCC3)OCC2`: the Ki came out at 5.2 nM in assay [1] and 2300 nM in assay [8]. The compound also gave an ED50 in the assay listed under Rattus norvegicus [9] of 1430.

Compound `COc1cc(Br)c2c(c1CC(C)N)CCO2` (stereo unspecified) displayed an ED50 in the assay filed under Rattus norvegicus [9] of 570.

Regarding `Cc1c2c(c(CC(C)N)c3c1OCC3)OCC2` (stereo unspecified), in the assay listed under Rattus norvegicus [9], the ED50 turned out to be 780.

As to `NCCc1c2c(c(Br)c3c1OCC3)OCC2`, the values for the Ki in assay [1] and in assay [8] were 0.8 nM and 34 nM, respectively.

Values taken from ChEMBL document CHEMBL1129247, “Dihydrobenzofuran analogues of hallucinogens. 3. Models of 4-substituted (2,5-dimethoxyphenyl)alkylamine derivatives with rigidified methoxy groups” (J Med Chem, 1996).
